In test [1] the target is NAD-dependent histone deacetylase SIR2 (Saccharomyces cerevisiae S288c) (UniProt P06700). The experiment in a line: Inhibitory activity against recombinant yeast Sir2 at 100 uM. The essentials: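 Purified His-tagged recombinant yeast Sir2p (3 μg) was incubated 60 min at 30 °C with 250 μM acetylated histone substrate, 1 mM DTT, 200 μM NAD⁺ and inhibitor at 0, 20, 75, 100, 150 or 300 μM. Deacetylation was detected fluorometrically after developer treatment (ex 360/em 450 nm). Values are means of at least three separate experiments.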
Chain of NAD-dependent histone deacetylase SIR2 (Saccharomyces cerevisiae S288c) (P06700 whole entry): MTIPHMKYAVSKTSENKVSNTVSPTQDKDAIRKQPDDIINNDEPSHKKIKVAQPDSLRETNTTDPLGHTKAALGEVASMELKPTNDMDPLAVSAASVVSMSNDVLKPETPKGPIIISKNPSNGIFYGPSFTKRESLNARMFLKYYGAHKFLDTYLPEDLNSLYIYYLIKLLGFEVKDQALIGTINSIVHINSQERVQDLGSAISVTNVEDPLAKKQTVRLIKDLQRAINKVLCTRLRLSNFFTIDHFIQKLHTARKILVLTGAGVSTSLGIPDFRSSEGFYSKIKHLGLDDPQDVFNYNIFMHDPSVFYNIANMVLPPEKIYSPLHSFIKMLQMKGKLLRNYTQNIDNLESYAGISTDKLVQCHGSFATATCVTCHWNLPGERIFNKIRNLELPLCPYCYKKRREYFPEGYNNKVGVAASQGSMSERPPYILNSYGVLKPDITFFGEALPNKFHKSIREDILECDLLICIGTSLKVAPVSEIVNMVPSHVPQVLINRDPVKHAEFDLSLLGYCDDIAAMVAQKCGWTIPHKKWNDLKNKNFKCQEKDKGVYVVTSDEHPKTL

In test [2] the target is T1, NAD-dependent protein deacetylase sirtuin-1 (Homo sapiens) (UniProt Q96EB6).
T1 sequence (whole entry): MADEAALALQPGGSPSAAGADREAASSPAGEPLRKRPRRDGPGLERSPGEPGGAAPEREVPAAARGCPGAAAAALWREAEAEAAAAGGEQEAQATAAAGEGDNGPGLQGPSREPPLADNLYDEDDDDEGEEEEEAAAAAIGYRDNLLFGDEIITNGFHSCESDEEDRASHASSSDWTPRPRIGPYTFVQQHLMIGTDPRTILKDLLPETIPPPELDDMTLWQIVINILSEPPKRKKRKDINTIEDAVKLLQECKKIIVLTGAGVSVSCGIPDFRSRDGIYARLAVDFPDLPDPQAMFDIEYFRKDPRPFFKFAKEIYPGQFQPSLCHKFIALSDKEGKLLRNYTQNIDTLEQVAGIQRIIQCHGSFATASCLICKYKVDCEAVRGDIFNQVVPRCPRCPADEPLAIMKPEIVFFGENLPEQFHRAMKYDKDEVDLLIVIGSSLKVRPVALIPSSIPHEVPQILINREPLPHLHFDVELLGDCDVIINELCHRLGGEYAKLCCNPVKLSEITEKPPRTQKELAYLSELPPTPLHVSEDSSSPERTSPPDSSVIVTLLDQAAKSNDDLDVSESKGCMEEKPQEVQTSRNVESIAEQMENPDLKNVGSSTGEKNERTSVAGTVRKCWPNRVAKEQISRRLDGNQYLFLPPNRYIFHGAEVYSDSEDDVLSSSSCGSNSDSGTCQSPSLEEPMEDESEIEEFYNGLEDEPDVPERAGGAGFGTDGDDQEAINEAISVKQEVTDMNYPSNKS
Description: Inhibitory activity against human SIRT1 at 100 uM. The essentials: (§1)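 His-tagged recombinant human SIRT1 or SIRT2 (1 μg), purified, run in a fluorogenic deacetylase assay with 250 μM acetylated histone substrate, 1 mM DTT and 200 μM NAD⁺ for 60 min at 37 °C. Inhibitor was tested at 0, 20, 75, 100, 150 or 300 μM. Developer was added and fluorescence read at ex 360/em 450 nm. Values are the mean of at least three separate experiments.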

Test [3] has as its target T2, NAD-dependent protein deacetylase sirtuin-2 (Homo sapiens) (UniProt Q8IXJ6).
T2 sequence (whole entry): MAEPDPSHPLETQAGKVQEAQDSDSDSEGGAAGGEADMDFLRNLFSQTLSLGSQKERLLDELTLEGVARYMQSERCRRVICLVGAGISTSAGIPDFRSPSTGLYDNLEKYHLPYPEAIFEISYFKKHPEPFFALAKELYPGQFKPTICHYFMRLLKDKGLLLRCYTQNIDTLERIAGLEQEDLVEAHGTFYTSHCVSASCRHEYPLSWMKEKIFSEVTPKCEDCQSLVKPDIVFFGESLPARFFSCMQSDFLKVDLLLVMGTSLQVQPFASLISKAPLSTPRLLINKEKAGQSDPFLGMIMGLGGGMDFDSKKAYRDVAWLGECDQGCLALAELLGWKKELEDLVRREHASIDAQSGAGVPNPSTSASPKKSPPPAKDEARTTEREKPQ
Description: Inhibitory activity against human SIRT2 at 100 uM. The essentials: as §1

The source made the active and inactive calls. No cut-off for these calls is given here.

Usually inhibition stands for the percentage by which the read-out fell short of the control. As for `NC(=O)c1ccccc1/N=C/c1c(O)ccc2ccccc12`, the inhibition result in test [1] and in test [2] was “inactive” in each case.

As to `C[C@@H](NC(=O)c1ccccc1/N=C/c1c(O)ccc2ccccc12)c1ccccc1`, the inhibition in test [1] is 55.5%; in test [3] it was 72.2%; in test [2] it was 61.8%.

With `CC(NC(=O)c1ccc(/N=C/c2c(O)ccc3ccccc23)cc1)c1ccccc1` (stereo not given), the inhibition in test [1] stood at 59.8%; in test [3] it was 80.2%; in test [2] it was 82.6%.

As for `CC(NC(=O)c1ccccc1/N=C/c1cccc2ccccc12)c1ccccc1` (stereo not given), the inhibition was 10% in test [1] and 33% in test [2].

Turning to `N#Cc1ccccc1/N=C/c1c(O)ccc2ccccc12`, the inhibition was 15% in test [1] and 20% in test [2].

For `CC(NC(=O)c1cccc(/N=C/c2c(O)ccc3ccccc23)c1)c1ccccc1` (stereo not given), the figures for the inhibition in test [1], in test [3] and in test [2] were 53.9%, 79.2% and 63%, respectively.

As to `CC(NC(=O)c1ccccc1/N=C/c1c(O)ccc2ccccc12)c1ccccc1` (stereo not given), the inhibition in test [1] was determined as 65.6%; in test [3], 71%; in test [2] it was 44.5%.

Consider `CCOC(=O)c1ccccc1/N=C/c1c(O)ccc2ccccc12`, for which the inhibition in test [1] worked out at 20%; in test [2], 9%.

On to `C[C@H](NC(=O)c1ccccc1/N=C/c1c(O)ccc2ccccc12)c1ccccc1`, for which the inhibition was 57% in test [1], 73.5% in test [3] and 60.2% in test [2].

`O=C(O)c1ccccc1/N=C/c1c(O)ccc2ccccc12`: the results for the inhibition in test [1] and in test [2] were 5% and 26%, respectively.

These data come from ChEMBL document CHEMBL1141869.
